A selection: hits, their analogues and other compounds. The true share with any hit is near 1.3%.
DDE Tn6 FP inh = inhibitors of Tn6 peptide binding to fibrin DD(E), primary screen, biochemical, fluorescence polarization, human fibrin, Tn6 probe; Fibrinogen beta chain (Homo sapiens), P02675; Fibrin DD(E) TRITC-Tn6 fluorescence polarization displacement; inhibition, % at 8.3 µM; 370,000 compounds, 0.21% hits;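 active means inhibition above a per-campaign cutoff: mean of compounds within control limits plus 3 SD, cut at about 15% in these data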;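 further: 0% = median of all compound wells on the plate and 100% = blocking peptide control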
Tn7 DDE FP = inhibitors of Tn7 peptide binding to fibrin DD(E), primary screen, biochemical, fluorescence polarization, human fibrin, Tn7 probe. Fibrinogen beta chain (Homo sapiens), P02675. FP displacement of FITC-Tn7 peptide from fibrin DD(E); 0% = median of compound wells per plate. inhibition, % at 8.3 µM. 370,000 compounds, 0.13% hits;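 active means inhibition above the mean of compounds falling within the control limits plus 3 SD of them, cut at about 14% in these data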;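 further: 0% = plate median of compound wells and 100% = 10 µM Aha-Tn7 peptide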
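Test system – human fibrin DD(E) · Times – 10 min preincubation, 3 h with tracer, room temperature · Detection – fluorescence polarization of the labelled Tn7 tracer · Measure – percent inhibition normalized to high-control wells · Benchmarks – high control wells with 10 µM unlabelled Aha-Tn7 peptide (full inhibition) · Repeats – singlicate testing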
mABHD4 FP = ABHD4 inhibitors, primary screen, biochemical, fluorescence polarization, mouse | (Lyso)-N-acylphosphatidylethanolamine lipase (Mus musculus), Q8VD66 | purified mABHD4, FP-Rh probe fluorescence polarization | inhibition, % at 8.92 µM | 370,000 compounds, 0.54% hits | AID 720543, 2013;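 active means inhibition exceeding the mean over every tested compound plus 3 SD, cut at about 30% in these data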;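 further: 0% = plate median of compound wells and 100% = S159A mutant with DMSO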
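Test system: mABHD4 protein; Read-out basis: % inhibition; Incubation: 45 min + 60 min at 25 °C; Repeats: single replicate; Technique: fluorescence polarization with parallel and perpendicular emission, 525/598 nm; Compound: 8.92 µM, single dose; Benchmarks: full inhibition S159A mutant plus DMSO, zero as sample-well median.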
HTRA1 inhibitor = HTRA1 serine protease inhibitors, primary screen, biochemical, fluorescence polarization, HTS. 340,000 compounds, 0.5% hits. inhibition, % at 5.96 µM. Q92743. recombinant HTRA1, FP-rhodamine activity-based probe; in the data active means inhibition above about 36%;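 further: 0% = enzyme with DMSO and 100% = wells lacking enzyme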
Target sequence (Q92743 whole entry, looked up): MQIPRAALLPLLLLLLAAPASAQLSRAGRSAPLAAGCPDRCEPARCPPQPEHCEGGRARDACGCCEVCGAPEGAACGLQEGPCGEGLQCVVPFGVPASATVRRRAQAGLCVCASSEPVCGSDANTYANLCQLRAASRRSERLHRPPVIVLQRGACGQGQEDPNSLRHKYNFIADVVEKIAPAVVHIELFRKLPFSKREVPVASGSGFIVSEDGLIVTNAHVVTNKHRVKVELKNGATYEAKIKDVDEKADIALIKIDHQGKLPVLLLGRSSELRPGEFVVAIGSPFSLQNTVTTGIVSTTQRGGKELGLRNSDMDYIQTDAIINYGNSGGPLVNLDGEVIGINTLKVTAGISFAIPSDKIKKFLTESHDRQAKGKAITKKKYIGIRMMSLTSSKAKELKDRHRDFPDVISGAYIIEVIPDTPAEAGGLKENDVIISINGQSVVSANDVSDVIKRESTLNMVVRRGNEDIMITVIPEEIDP
TCR-CD3 inh = inhibitors of human TCR-CD3 interaction, primary screen, biochemical, fluorescence, TAMRA-labeled TCR probe; T-cell receptor (TCR); inhibition, % at 9.4 µM; 360,000 compounds, 0.37% hits; AID 651800, 2012; in the data active means inhibition above about 19%;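 further: recombinant mutant TCR 2C K166C tagged with TAMRA read by polarization; 0% = receptor in buffer alone and 100% = receptor with positive control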
mABHD4 conf = ABHD4 inhibitors, retest, confirmation, biochemical, fluorescence polarization, mouse; shares compounds with mABHD4 FP; purified mABHD4, FP-Rh probe fluorescence polarization; inhibition, % at 8.92 µM; 1,800 compounds, 55% hits;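 active means mean inhibition across replicates above the hit cutoff set in the primary screen, cut at about 30% in these data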;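 further: 0% = wild-type ABHD4 with DMSO and 100% = catalytically dead S159A mutant with DMSO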
An asterisk follows results filed as active; x = no result shown.

SMILES	DDE Tn6 FP inh	Tn7 DDE FP	mABHD4 FP	HTRA1 inhibitor	TCR-CD3 inh	mABHD4 conf
Cc1ccc(S(=O)(=O)NNC(=O)C(=O)NNc2ccccn2)cc1	11	0	42*	5	-3	35*
Cc1ccc(NC(=O)CCS(=O)(=O)c2cccc3nonc23)cc1Cl	1	8	1	-1	4	x
CCc1ccc(Nc2ccc(C(=O)O)cc2[N+](=O)[O-])cc1	0	-13	55*	0	7	69*
COc1ccc(C(=O)/C=C/c2cc(OC)c(O)c(OC)c2)c(F)c1	1	2	1	7	-1	x
COc1cc(/C=C/c2ccc3cccc(O)c3n2)c(Br)cc1O	4	-3	30*	28	-5	69*
CC(=O)Nc1cc(NC(C)=O)cc(C(=O)OCC(=O)c2ccc3c(c2)NC(=O)CO3)c1	-6	-7	46*	-3	-2	7
COC(=O)COc1ccc(C2Nc3c(Cl)ccc(C(=O)O)c3C3C=CCC32)cc1 (stereo unspecified)	3	-6	36*	28	16	20
O=C1C(C=Nc2ccccc2O)=C(O)c2ccccc21	-4	11	21	-4	-1	x
Cc1cc(Cl)c(S(=O)(=O)Nc2ccc3c(c2)OCO3)cc1OCC(=O)NC1CCCCC1	-8	-1	30*	-14	0	3
O=C1NCN(c2ccccc2)C12CCN(CCCC(c1ccc(F)cc1)c1ccc(F)cc1)CC2	-9	-3	32*	-10	-9	37*
CC[C@]12c3[nH]c4ccc(Cl)cc4c3CCN1C(=O)[C@@H](CC(=O)NCc1ccc(OC)c(OC)c1)C[C@@H]2C(=O)N1CCN(C(=O)c2ccco2)CC1	-3	-5	8	2	-5	x
Oc1ccc(/C=N/Nc2nccnc2Cl)c(O)c1	3	1	43*	-2	-4	45*
COc1ccc(-c2cn3c(C)c(C(=O)Nc4ccncc4)sc3n2)cc1	-1	2	-5	-15	3	x
Cc1cc(SCC(=O)N/N=C/c2ccc(O)cc2O)nc2ccccc12	-6	2	-2	0	2	x
NC(=S)NN=Cc1nccc2c(N)cccc12	-3	-8	36*	16	4	44*
O=Cc1cc(OCc2ccccc2)ccc1[B-](F)(F)F	-3	-1	45*	0	5	43*
CCCCNc1c(-c2ccc(SC(C)CC)cc2)nc2ccccn12 (stereo unspecified)	-1	1	40*	-1	4	69*
O=C(NNC(=S)NC1CCCCC1)c1sc2ccccc2c1Cl	-2	-5	31*	9	6	22
COc1cccc(Nc2nc(NCCO)c3ccccc3n2)c1	-7	1	39*	5	-9	47*
Cc1nnc(NC(=O)c2oc3c(ccc4ccccc43)c2C)s1	-4	-2	-1	-4	8	x
CCC(=O)Nc1c2c(nn1-c1ccc(C)cc1)CS(=O)(=O)C2	x	x	x	0	x	x
CCOc1ccc(NC(=O)C/C(C)=N/NC(=O)COc2ccc(Br)cc2C)cc1	0	3	-6	0	5	x
Cc1ccc(CSc2nnc(CNc3ccc(F)cc3)o2)cc1	-2	0	-16	-6	-2	x
c1ccc(CNc2c(-c3cccc(SC4CCCCC4)c3)nc3ccccn23)cc1	-4	-2	16	-12	7	x
COc1ccccc1OCC(=O)NCc1ccco1	-5	3	0	-6	-1	x
SMILES	DDE Tn6 FP inh	Tn7 DDE FP	mABHD4 FP	HTRA1 inhibitor	TCR-CD3 inh	mABHD4 conf
CCn1cc(CCCC(=O)NCc2ccc(OC)cc2)c2ccccc21	6	-5	1	-9	-4	x
CCc1cccc(C)c1NC(=O)COC(=O)c1c2c(nc3ccccc13)/C(=C\c1cccs1)CCC2	0	4	-17	-36	9	x
Cc1cc(-c2ccccc2)nc(N/N=C/c2ccccc2)n1	3	-7	1	-5	3	x
COc1cccc(-c2ccc(NC(=O)C3CCCN(Cc4cnc(C)s4)C3)cc2)c1 (stereo unspecified)	10	-1	-2	-20	5	x
c1coc(-c2nnc3n2N=C(c2ccc4ccccc4c2)CS3)c1	-2	1	-7	x	x	x
CC(C)N1CCc2c(sc(NC(=O)C(F)F)c2-c2nc3ccccc3s2)C1	4	-3	6	x	x	x
O=[N+]([O-])c1ccccc1C(=Nc1ccccc1)c1c(O)cc(O)cc1O	-4	5	30*	4	-1	3
O=C1N=c2ccccc2=C1c1sc(=S)n(NC(=O)c2ccccc2)c1O	-2	3	33*	7	3	42*
Cc1ccc(NCC(=O)c2ccccc2)cc1Cl	1	6	-1	2	3	x
CC(C)(C)NC(=O)NC(=O)COC(=O)c1ccc(OC(F)F)cc1	5	4	0	35	6	x
CC(C)[C@@H]1CC[C@@H](C)C[C@H]1OC[B-](F)(F)F	-4	-1	43*	x	-6	47*
COc1cc2c(oc(=O)c3cc(C)cc(OC)c32)c2c(C3OC(C)C(O)C(C)(O)C3O)ccc(O)c12 (stereo unspecified)	-10	-3	38*	7	5	14
c1cc2c(cc1C1CCCCC1)c1c3n2CCCNC3CCC1 (stereo unspecified)	-5	-2	36*	26	4	57*
Cc1[nH]n(-c2ccccc2)c(=O)c1C(c1ccccc1[N+](=O)[O-])C(C#N)C#N (stereo unspecified)	-2	-6	42*	14	4	38*
COc1ccc(OC)c2c1C(=O)c1ccccc1C2=O	-1	6	17	x	-6	x
NNc1nc2sc3c(c2c(=O)[nH]1)CCc1ccccc1-3	-8	-8	58*	23	8	12
Oc1cccc(Nc2ncnc3c2oc2ccccc23)c1	-1	-4	3	-7	0	x
O=C(COC(=O)c1cc(S(=O)(=O)N2CCCC2)ccc1O)Nc1ccc(SC(F)F)cc1	2	5	31*	-23	2	17
CC(NC(=O)c1ccc(N)cc1)c1ccccc1 (stereo unspecified)	-4	-4	-8	-7	-1	x
COc1ccc(Cl)cc1NC(=O)NNC(=O)c1ccccn1	-6	-8	40*	2	-17	29
c1coc(C2=Nc3cccc4cccc(c34)N2)c1	-4	1	6	5	8	x
CC1=NN(Cc2ccccc2)C(=O)C1C(c1ccc(Cl)cc1)C(C#N)C#N (stereo unspecified)	0	-1	83*	33	-8	29

High-throughput results: PubChem BioAssay, The Scripps Research Institute Molecular Screening Center
